Cneo AK release: causes C. neoformans cell lysis | adenylate kinase release luminescence, 4 h; normalised: neutral wells 0, clomiphene wells 100 | lysis activity, % at 15 µM | 360,000 compounds, 0.2% hits;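 active means mean lysis activity across replicates of at least 80%, whatever share of replicates individually reach that level; inactive means mean lysis activity below 80%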
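Test system: log-phase Cryptococcus neoformans yeast cells. Input: 5 × 10^6 yeast cells/mL. Medium: fresh YPD growth medium. Doses: single dose. Incubation: static 4 h at 37 °C with compound, 1 h detection. Measured by: luminescent adenylate kinase detection reagent. Read-out: signal increase indicating cell lysis. Benchmarks: Clomiphene.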
Env fusion inh: HIV envelope-mediated fusion inhibition; inhibition, % at 12.3 µM; HeLa-JRFL Env/CEM21 cell fusion, luciferase; AID 651610; 360,000 compounds, 1.1% hits;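 active means mean replicate inhibition score of at least 50 and every replicate individually at or above 50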;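 further: 0% = plate neutral controls and 100% = maraviroc near 300 nM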
dFosB act: mouse delta FosB homodimer activation. P13346. purified delta FosB, TAMRA-CDK5 oligo fluorescence polarization; percent of positive-control signal above neutral wells. activation, % at 25 µM. 340,000 compounds, 0.99% hits. AID 493131;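 active means mean activation above about 17%, with every replicate also reaching it, limit read from the data, passing the limit was not always enough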
PAX8 inh HTS: lowers PAX8-driven luciferase in RMG-I cells; RMG-I TPO-luciferase reporter, SteadyGlo, 24 h; inhibition, % at 12.6 µM; 360,000 compounds, 1.2% hits; AID 652154;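 active means mean replicate inhibition at least 60% with every replicate also reaching 60%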;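 further: luciferase light reporting Pax8 driven TPO promoter activity; plate controls were median of neutral control wells for no effect and mitoxantrone controls for full effect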
INS-1E GSIS act: GLuc luminescence reporter in INS-1E cells, primary screen for activators of glucose-dependent secretion of insulin; INS-1E GLuc reporter insulin secretion, 2-3 h; activation, % at 16.6 µM; 370,000 compounds, 0.61% hits;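 active means lowest replicate activation of at least 40%, so every replicate reaches that level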;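 further: 0% = median of neutral control wells and 100% = median of IBMX positive control wells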
CDK5 p35 inh: inhibitors of human CDK5/p35 kinase | Recombinant CDK5/p35, ADP-Glo luminescence, 60 min | inhibition, % at 10 µM | 330,000 compounds, 0.01% hits | Q00535+Q15078 | AID 488839;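 active means highest replicate inhibition of at least 50% and at least 75% of replicates reaching 50%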;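 further: plate controls were DMSO neutral control for no effect and GW8510 at 10 µM for full effect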
Target sequence (Q00535 whole entry, looked up): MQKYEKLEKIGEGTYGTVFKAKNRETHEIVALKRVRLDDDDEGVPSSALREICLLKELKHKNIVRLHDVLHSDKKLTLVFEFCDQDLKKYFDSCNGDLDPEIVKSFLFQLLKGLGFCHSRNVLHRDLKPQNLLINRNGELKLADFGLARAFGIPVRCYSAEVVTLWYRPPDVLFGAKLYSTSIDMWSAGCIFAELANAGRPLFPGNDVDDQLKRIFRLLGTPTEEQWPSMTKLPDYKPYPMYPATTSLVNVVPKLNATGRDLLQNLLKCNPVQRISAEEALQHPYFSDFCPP
Target sequence (Q15078 whole entry, looked up): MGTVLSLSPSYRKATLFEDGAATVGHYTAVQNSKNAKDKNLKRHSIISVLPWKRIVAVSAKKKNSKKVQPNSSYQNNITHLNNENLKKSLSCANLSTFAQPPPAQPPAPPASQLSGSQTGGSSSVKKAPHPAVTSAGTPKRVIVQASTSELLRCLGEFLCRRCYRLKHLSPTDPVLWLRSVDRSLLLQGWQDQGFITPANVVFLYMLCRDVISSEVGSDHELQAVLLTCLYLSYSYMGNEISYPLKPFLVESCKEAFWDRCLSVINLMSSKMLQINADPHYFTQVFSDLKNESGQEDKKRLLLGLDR
Starred values were filed as active, the others as inactive; ? = inconclusive; . = not tested or not shown; [ ] = another dose, or the depositor's remark. Hits are enriched below; roughly 2.9% of the tested compounds scored in any of these assays.

SMILES	Cneo AK release	Env fusion inh	dFosB act	PAX8 inh HTS	INS-1E GSIS act	CDK5 p35 inh
N#C[C@H]1[C@H](c2ccccc2C2=CCCCC2)[C@H](CO)N1S(=O)(=O)c1ccccc1	.	.	.	-24	6	.
COc1ccc2c3c(n(C)c2c1)[C@@H](CO)N(C(=O)NC1CCCCC1)CC31CN(C)C1	.	.	.	-8	15	.
CCC(=O)Nc1ccc2c(c1)C(=O)N(C)[C@H]1CC[C@H](CC(=O)Nc3cccc(OC)c3)O[C@H]1CO2	3	-19[16.7 µM]	.	3	2	.
CCN1CCN(c2c(/C=C3\SC(=S)N(Cc4ccco4)C3=O)c(C)c(C#N)c(=O)n2C)CC1	.	-14	56*	21	.	-1
C[C@H]1CCCCO[C@@H](CN(C)S(=O)(=O)c2ccc(Cl)cc2)[C@@H](C)CN([C@@H](C)CO)C(=O)c2cc(NS(=O)(=O)c3ccccc3)ccc2O1	1	-59	.	?	3	.
COc1cccc(NC(=O)COc2ncnc3sc(C)c(C)c23)c1	4	.	-2	.	.	0
C[C@@H]1CN([C@@H](C)CO)C(=O)c2cc(NC(=O)Nc3cccc4ccccc34)ccc2O[C@@H]1CN(C)Cc1ccc(C(F)(F)F)cc1	3	-3[16.7 µM]	.	.	-14	.
COc1ccc(C(=O)Nc2cc(OC)c(NC(=O)c3ccco3)cc2OC)cc1	.	-10	-18	.	.	1
COc1cccc(S(=O)(=O)Nc2ccc3c(c2)[C@@H]2C[C@H](CC(=O)NCc4ccc(Cl)cc4)O[C@@H](CO)[C@@H]2O3)c1	4	6[16.7 µM]	.	62*	-33	.
CC1(Cc2ccc(Cl)cc2)C(=O)Nc2ccc(S(=O)(=O)NC3CCCCC3)cc21 (stereo not given)	-1	91*	.	6	-48	.
Cn1c(Cn2cnc([N+](=O)[O-])n2)nnc1SCC(=O)Nc1ccccc1	4	.	-4	81*	-3	1
O=C1N(CCS(=O)(=O)c2ccccc2)Cc2ccccc2[C@@H]2OC(c3ccc(OCCCO)cc3)=N[C@]12CCS(=O)(=O)c1ccccc1	-13	-1[16.7 µM]	.	4	.	.
Cc1ccccc1-n1nc(C(=O)c2cccs2)cc(-c2nc3ccccc3[nH]2)c1=N	.	-374	14	4	.	-1
CCN(c1ccccc1)S(=O)(=O)c1nnc(NC(=O)CC(C)C)s1	-5	8	-3	-17	25	1
CNC(=O)NC(=O)C(C)OC(=O)c1oc2ccccc2c1CSc1ccc(Cl)cc1 (stereo not given)	.	-14	-2	-2	11	1
C[C@@H]1CN([C@@H](C)CO)C(=O)Cc2cc(NC(=O)CCC(F)(F)F)ccc2O[C@H]1CN(C)Cc1ccc(C(=O)O)cc1	.	.	.	-6	11	.
C[C@@H]1CN([C@H](C)CO)C(=O)c2cc(C#Cc3ccccc3F)cnc2O[C@H]1CN(C)C(=O)c1ccc2c(c1)OCO2	-4	8[16.7 µM]	.	.	-44	.
C[C@H]1CN([C@@H](C)CO)S(=O)(=O)c2ccc(C#Cc3cccc(F)c3)cc2O[C@@H]1CN(C)C	94*	-6[16.7 µM]	.	.	18	.
COc1ccc(OC)c(NC(=O)C2(C)CCN2CCOc2ccccc2)c1 (stereo not given)	-3	66*	.	21	-6	.
Cc1ccc(S(=O)(=O)Nc2cccc3c2O[C@@H](CN(C)Cc2ccc4c(c2)OCO4)[C@H](C)CN([C@H](C)CO)C3=O)cc1	-3	2[16.7 µM]	.	-34	2	.
CC(=O)NC(c1ccc2ccccc2c1)c1ccc2cccnc2c1O (stereo not given)	0	-15	-9	93*	4	0
O=C(Nc1ccc(C(F)(F)F)cc1)N1C[C@@H]2N[C@H](C1)C2c1ccc(-c2cccc(F)c2)cc1 (stereo not given in full)	.	.	.	88*	114*	.
C[C@@H]1CN([C@H](C)CO)S(=O)(=O)c2ccc(-c3cccc(F)c3)cc2O[C@H]1CN(C)C	-18	28[16.7 µM]	.	.	-4	.
O=C(N/N=C/c1cccc(O)c1)c1cc(-c2ccc3c(c2)OCO3)n[nH]1	.	7	41*	-5	-8	1
Oc1ccc(C[C@@H](CN2CCCC2CN2C(=S)NC[C@@H]2Cc2ccccc2)N2C[C@H](Cc3ccccc3)N(CC3CCCCC3)C2=S)cc1 (stereo not given in full)	.	-26	.	19	.	.

Assay outcomes from PubChem BioAssay.
